Data on 3 compounds can be found in paper PMC7495282 (British Journal of Clinical Pharmacology, 2020).

Read-outs that look alike come from different tables or passages of the source.

The conditions of data set [1]: cited from earlier work.
Data set [2] can be described thus: Study 2 safety and tolerability. In kind it is in vivo, healthy Japanese subjects. Put shortly:
(§1)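 Healthy Japanese males, 20–45 y. Safety was assessed from adverse events, laboratory tests, vital signs (BP, pulse rate, body temperature) and 12-lead ECG. Adverse events were coded by MedDRA/J (versions 19.0 and 19.1) System Organ Class and Preferred Term. Safety set was all consenting subjects given at least 1 dose of any study drug.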

Data set [3] in a line: Study 1 safety and tolerability. In kind it is in vivo, healthy Japanese subjects. The conditions noted are these: for Blood creatine phosphokinase increased, TEAE / Eosinophil count increased, TEAE / Rash, TEAE: n = 20. In short, it runs like this:
as §1

Data set [4] is classed as in vivo, healthy Japanese subjects. Put shortly: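 Healthy Japanese males, 20–45 y. Oral 5 mg, fasted, Day 1. CYP3A inducer 600 mg orally once daily before breakfast for 9 days from Day 8; Day 13 dose given fasted 2 h after inducer. Plasma taken predose to 96 h (1700 g, 10 min, 4 °C; stored ≤−20 °C). Parent and metabolites M1, M4, M11 by SPE–LC–MS/MS. Noncompartmental analysis; GLSM ratios, 90% CI.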

Data set [5] concerns mineralocorticoid receptor (MR). The conditions noted are these: in vitro, cited from earlier work.
For data set [6] the following is noted: cited from earlier work. This is another data set of the same source.
The nature of data set [7]: Study 1: single-dose esaxerenone pharmacokinetics alone and with itraconazole. In kind it is in vivo, healthy Japanese subjects. In short, it runs like this:
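Healthy Japanese males, 20–45 y, BMI 18.5–<25 kg m−2. Oral 2.5 mg tablet with 200 mL water, fasted (≥10 h before, 4 h after), on Day 1. CYP3A inhibitor 200 mg twice on Day 8, then once daily Days 9–16. Day 13 co-dose given fasted. Plasma sampled predose to 96 h, extracted by SPE, assayed by LC–MS/MS. Noncompartmental PK; GLSM ratios with 90% CI.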

For data set [8], the system named is CYP3A4. The conditions noted are these: human liver microsomes and human CYP expression system; cited from earlier work.
Data set [9] has as its system P‐glycoprotein (P‐gp). The conditions noted are these: in vitro; cited from earlier work.
Data set [10] deals with CYP3A5. The settings on record: human liver microsomes and human CYP expression system; cited from earlier work. For orientation: Liver microsomes are vesicles of endoplasmic reticulum, rich in cytochrome P450 enzymes.
For data set [11] the following is noted: esaxerenone 20 mg; ref unpublished data on file, Daiichi Sankyo Co., Ltd.; cited from earlier work.
In data set [12] the test system is breast cancer resistance protein. The conditions noted are these: in vitro; cited from earlier work.
For data set [13] the following is noted: cited from earlier work. The source holds these as a separate data set.
The subject of data set [14] is human MR. The conditions noted are these: read-out: half-maximal inhibitory concentration for the transcriptional activity of human MR; in vitro; cited from earlier work.
The conditions of data set [15]: in the presence of ketoconazole; cited from earlier work.
Setting [16] is: Study 2, esaxerenone 5 mg + rifampicin, n = 11.
The mark [17] stands for this setting: Study 2, esaxerenone 5 mg alone, n = 12.
The mark [18] stands for this setting: Study 1, esaxerenone 2.5 mg + itraconazole.
The mark [19] stands for this setting: Study 1, esaxerenone 2.5 mg alone.
[20] abbreviates: (esaxerenone + rifampicin)/(esaxerenone alone), 5 mg.
The mark [21] stands for this setting: coadministration with rifampicin vs esaxerenone alone.
The mark [22] stands for this setting: esaxerenone 5 mg + rifampicin, n = 11.
Setting [23] is: esaxerenone 5 mg single oral dose + rifampicin 600 mg once daily, n = 11.
Setting [24] is: esaxerenone 5 mg single oral dose, alone, n = 11.
[25] abbreviates: esaxerenone 5 mg, alone, n = 11.
The mark [26] stands for this setting: (esaxerenone + itraconazole)/(esaxerenone alone), 2.5 mg.
The mark [27] stands for this setting: esaxerenone 2.5 mg + itraconazole, n = 20.
Where [28] appears, read: esaxerenone 2.5 mg single oral dose + itraconazole 200 mg, n = 20.
The mark [29] stands for this setting: esaxerenone 2.5 mg single oral dose, alone, n = 20.
[30] abbreviates: esaxerenone 2.5 mg, alone, n = 20.

On to `Cc1c(C(=O)Nc2ccc(S(C)(=O)=O)cc2)cn(CCO)c1-c1ccccc1C(F)(F)F` [Esaxerenone], for which the “proportion of unchanged drug excreted in faeces” value in data set [1] (14C-labelled esaxerenone) is listed as 18.7%. Besides, the “proportion of unchanged drug excreted in urine” value in data set [1] (14C-labelled esaxerenone) is reported as 1.6%. Besides, in data set [1] (metabolite profiles in faeces and urine), the “overall excretion rate of oxidised metabolites” value was “about 30 % of the total dose”. Further, the “serious AEs” value in data set [2] (Study 2) and in [3] (Study 1) was “No serious AEs” throughout. For the same compound, the “Blood creatine phosphokinase increased, TEAE” value was 0 number of subjects (%) in data set [2] (setting [16]), 0 number of subjects (%) in [2] (setting [17]), 0 number of subjects (%) in data set [3] (setting [18]) and 1 (5.0) number of subjects (%) in [3] (setting [19]). Also, the “Eosinophil count increased, TEAE” value in data set [2] (setting [16]) is 1 (9.1) number of subjects (%); in [2] (setting [17]), 0 number of subjects (%); in data set [3] (setting [18]), 0 number of subjects (%); in data set [3] (setting [19]), 0 number of subjects (%). Besides, the “Rash, TEAE” value is on record as 0 number of subjects (%) in data set [2] (setting [16]), 1 (8.3) number of subjects (%) in data set [2] (setting [17]), 0 number of subjects (%) in data set [3] (setting [18]) and 0 number of subjects (%) in [3] (setting [19]). The “subjects reporting TEAEs” value was found to be 2 subjects in [2] (Study 2, whole study) and 1 subject in data set [3] (Study 1, whole study). In addition, the “safety and tolerability (in words)” value was “safe and well tolerated” in data set [2] (administered concomitantly with rifampicin); “safe and well tolerated” in [3] (administered concomitantly with itraconazole). In addition, the “AUCinf GLSM ratio (90% CI)” value in data set [4] (setting [20]) is reported as 0.312 (0.297, 0.328); in data set [7] (setting [26]), 1.53 (1.45, 1.62); in data set [7] ((esaxerenone + itraconazole)/(esaxerenone alone), 2.5 mg, listed as esaxerenone) it was 1.53 (1.45–1.62). The “Cmax GLSM ratio (90% CI)” value in [4] (setting [20]) is listed as 0.659 (0.599, 0.724); in data set [7] (setting [26]), 1.13 (1.05, 1.20). For the same compound, the “decrease in esaxerenone Cmax” value in [4] (setting [21]) came out at 34.1%. In addition, in data set [4] (setting [21]), the “fold reduction of esaxerenone AUCinf” value was “approximately 0.3 fold”. The “AUCinf, GLSM” value in data set [4] (setting [22]) turned out to be 350 ng·h/mL; in [4] (setting [25]), 1121 ng·h/mL; in data set [7] (setting [27]), 976 ng·h/mL; in [7] (setting [30]), 637 ng·h/mL. For the same compound, the “Cmax, GLSM” value worked out at 47.2 ng/mL in data set [4] (setting [22]), 71.7 ng/mL in data set [4] (setting [25]), 41.0 ng/mL in data set [7] (setting [27]) and 36.4 ng/mL in [7] (setting [30]). Moreover, the “AUCinf, arithmetic mean (SD)” value in data set [4] (setting [23]) is on record as 351 (24.8) ng h mL^−1; in data set [4] (setting [24]), 1130 (150) ng h mL^−1; in data set [7] (setting [28]), 996 (219) ng h mL^−1; in data set [7] (setting [29]), 648 (121) ng h mL^−1. In addition, the “CL/F, arithmetic mean (SD)” value is recorded as 14.3 (1.01) L h^−1 in data set [4] (setting [23]), 4.50 (0.634) L h^−1 in data set [4] (setting [24]), 2.61 (0.477) L h^−1 in [7] (setting [28]) and 3.98 (0.696) L h^−1 in data set [7] (setting [29]). Besides, the “Cmax, arithmetic mean (SD)” value in data set [4] (setting [23]) was 47.6 (6.22) ng mL^−1; in data set [4] (esaxerenone 5 mg single oral dose, alone, n = 11, plasma), 72.4 (10.1) ng mL^−1; in [7] (setting [28]) it was 41.7 (8.46) ng mL^−1; in data set [7] (esaxerenone 2.5 mg single oral dose, alone, n = 20, plasma), 36.7 (5.36) ng mL^−1. For the same compound, the “t1/2, arithmetic mean (SD)” value in [4] (setting [23]) was 8.63 (1.67) h; in data set [4] (setting [24]) it was 16.6 (2.38) h; in data set [7] (setting [28]), 25.9 (4.21) h; in [7] (setting [29]), 20.7 (3.96) h. Also, the “tmax, median (range)” value in [4] (setting [23]) is recorded as 2.50 (1.00–4.00) h; in data set [4] (setting [24]), 2.50 (1.50–3.50) h; in [7] (setting [28]), 2.00 (1.00–4.00) h; in data set [7] (setting [29]), 2.25 (1.50–4.00) h. Further, the “MR affinity relative to eplerenone” value in data set [5] (fold greater than eplerenone) is 4 fold. Also, the “MR affinity relative to spironolactone” value in data set [5] (fold greater than spironolactone) was 76 fold. Also, in [6] (both dosages (2.5 and 5 mg d^−1)), the tolerability result is “well tolerated”. Further, the “clinical efficacy vs eplerenone 50 mg d^−1” value in data set [6] (esaxerenone 2.5 mg d^−1, essential hypertension) was “noninferior”. Further, the “clinical efficacy of 5 mg d^−1 dosage vs 2.5 mg d^−1 dosage” value in [6] (essential hypertension) is “superior”. Moreover, the “increase in esaxerenone Cmax” value in [7] (coadministration of itraconazole vs esaxerenone alone) is reported as 12.6%. The “involvement of CYP3A4 in oxidative metabolism” value in data set [8] is reported as “involved in the oxidative metabolism”. Also, in data set [9], the “substrate of P-glycoprotein” value is reported as “substrate”. Moreover, in data set [10], the “involvement of CYP3A5 in oxidative metabolism” value is on record as “involved in the oxidative metabolism”. Moreover, the “mean plasma concentrations, Japanese vs Caucasian subjects” value in [11] is on record as “similar”. Also, the “substrate of breast cancer resistance protein” value in data set [12] is reported as “substrate”. The absolute bioavailability result in data set [13] is “approximately 90%”.
For `COC(=O)[C@@H]1CC2=CC(=O)CC[C@]2(C)[C@@]23O[C@@H]2C[C@@]2(C)[C@@H](CC[C@@]24CCC(=O)O4)[C@H]13` [eplerenone], the IC50 in data set [14] is 0.97 µM. Moreover, the “increase in eplerenone exposure” value in [15] is 5 fold.
Consider `CC(=O)S[C@@H]1CC2=CC(=O)CC[C@]2(C)[C@H]2CC[C@@]3(C)[C@@H](CC[C@@]34CCC(=O)O4)[C@H]12` [spironolactone], for which the IC50 in data set [14] was […].
